# Experiments:
# [1] = test system: Mycobacterium tuberculosis; assay: Antimycobacterial activity against Mycobacterium tuberculosis H37Rv in iron rich GAST medium; type: functional
# How it was run: (§1)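 Broth microdilution MIC against M. tuberculosis H37Rv in iron-deficient GAST, or GAST supplemented with 200 μM FeCl3 (iron-rich). Compounds added from DMSO stocks; DMSO-only wells as negative control, isoniazid as positive control. Initial density 10^4–10^5 cells/assay, 37 °C, growth read as OD620 at 10–14 days. Run in quadruplicate; reported as MIC99.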
# [2] = target: T1, Salicyl-AMP ligase / salicyl-S-ArCP synthetase (Mycobacterium tuberculosis, UniProt P71716); assay: Inhibition of Mycobacterium tuberculosis recombinant MbtA expressed in Escherichia coli by ATP/PPi exchange assay; conditions: read-out: Ki app
# T1 sequence (P71716 whole entry): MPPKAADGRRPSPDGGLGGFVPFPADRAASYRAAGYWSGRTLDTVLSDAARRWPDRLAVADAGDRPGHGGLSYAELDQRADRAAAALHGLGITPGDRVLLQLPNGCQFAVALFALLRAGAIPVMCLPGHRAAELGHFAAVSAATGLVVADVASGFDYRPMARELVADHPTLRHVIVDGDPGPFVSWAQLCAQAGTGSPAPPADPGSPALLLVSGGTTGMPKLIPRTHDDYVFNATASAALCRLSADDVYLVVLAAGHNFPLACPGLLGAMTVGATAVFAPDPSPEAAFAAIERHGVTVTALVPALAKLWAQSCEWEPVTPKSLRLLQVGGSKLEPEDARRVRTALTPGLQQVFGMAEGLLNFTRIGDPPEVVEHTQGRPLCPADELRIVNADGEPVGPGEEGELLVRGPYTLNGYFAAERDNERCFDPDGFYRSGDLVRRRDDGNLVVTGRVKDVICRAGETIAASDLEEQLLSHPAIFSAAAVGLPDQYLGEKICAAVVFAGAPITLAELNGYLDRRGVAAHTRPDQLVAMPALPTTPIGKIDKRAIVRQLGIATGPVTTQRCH
# How it was run: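 Recombinant MbtA expressed in E. coli, 7 nM, at 37 °C in 75 mM Tris-HCl pH 7.5, 10 mM MgCl2, 2 mM DTT, 250 μM salicylic acid, 10 mM ATP, 1 mM PPi. Reaction started with [32P]PPi, five inhibitor concentrations, in duplicate. Initial rates (≤10% reaction) measured. Quenched with HClO4/PPi/charcoal; charcoal-bound [32P]ATP counted by scintillation. Apparent Ki from Hill or Morrison (tight-binding) fits.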
# [3] = test system: Mycobacterium tuberculosis; assay: Antimycobacterial activity against Mycobacterium tuberculosis H37Rv in iron deficient GAST medium; type: functional; how it was run: as §1
SMILES,MIC99 [1] [µM],Ki [2] [nM],MIC99 [3] [µM]
Nc1ncnc2c1ncn2[C@@H]1O[C@H](COS(=O)(=O)NC(=O)c2ccccc2F)[C@@H](O)[C@H]1O,50,38,12.5
Nc1ncnc2c1ncn2[C@@H]1O[C@H](COS(=O)(=O)NC(=O)c2ccccc2Cl)[C@@H](O)[C@H]1O,> 200,18100,> 200
Nc1ncnc2c1ncn2[C@@H]1O[C@H](COS(=O)(=O)NC(=O)c2cccc(Cl)c2O)[C@@H](O)[C@H]1O,> 200,61,50
Nc1ncnc2c1ncn2[C@@H]1O[C@H](COS(=O)(=O)NC(=O)c2ccc(Cl)cc2O)[C@@H](O)[C@H]1O,50,12,12.5
Nc1ncnc2c1ncn2[C@@H]1O[C@H](COS(=O)(=O)NC(=O)c2cc(Cl)ccc2O)[C@@H](O)[C@H]1O,50,20,12.5
Nc1ncnc2c1ncn2[C@@H]1O[C@H](COS(=O)(=O)NC(=O)c2ccc(F)cc2O)[C@@H](O)[C@H]1O,0.39,12,0.098
Nc1ncnc2c1ncn2[C@@H]1O[C@H](COS(=O)(=O)NC(=O)c2ccc(Br)cc2O)[C@@H](O)[C@H]1O,50,21,6.25
Cc1ccc(C(=O)NS(=O)(=O)OC[C@H]2O[C@@H](n3cnc4c(N)ncnc43)[C@H](O)[C@@H]2O)c(O)c1,25,14,1.56
Nc1ncnc2c1ncn2[C@@H]1O[C@H](COS(=O)(=O)NC(=O)c2ccc(C(F)(F)F)cc2O)[C@@H](O)[C@H]1O,> 200,4380,> 200
Nc1ccc(C(=O)NS(=O)(=O)OC[C@H]2O[C@@H](n3cnc4c(N)ncnc43)[C@H](O)[C@@H]2O)c(O)c1,25,40,1.56
Nc1ncnc2c1ncn2[C@@H]1O[C@H](COS(=O)(=O)NC(=O)c2c(O)cccc2F)[C@@H](O)[C@H]1O,3.13,7.3,0.78
Nc1ncnc2c1ncn2[C@@H]1O[C@H](COS(=O)(=O)NC(=O)c2cccc(O)c2O)[C@@H](O)[C@H]1O,> 200,137,> 200
Nc1ncnc2c1ncn2[C@@H]1O[C@H](COS(=O)(=O)NC(=O)c2ccc(O)c(O)c2)[C@@H](O)[C@H]1O,> 200,> 100000,> 200
Nc1ncnc2c1ncn2[C@@H]1O[C@H](COS(=O)(=O)NC(=O)c2ccc[nH]c2=O)[C@@H](O)[C@H]1O,> 200,3700,> 200
Nc1ncnc2c1ncn2[C@@H]1O[C@H](COS(=O)(=O)NC(=O)c2cccnc2F)[C@@H](O)[C@H]1O,> 200,2900,> 200
Nc1ncnc2c1ncn2[C@@H]1O[C@H](COS(=O)(=O)NC(=O)c2cccnc2Cl)[C@@H](O)[C@H]1O,50,175,12.5
Nc1ncnc2c1ncn2[C@@H]1O[C@H](COS(=O)(=O)NC(=O)N2CCOCC2)[C@@H](O)[C@H]1O,> 200,> 100000,> 200
Nc1ncnc2c1ncn2[C@@H]1O[C@H](COS(=O)(=O)NC(=O)C2CCCC2)[C@@H](O)[C@H]1O,> 200,49800,> 200
Nc1ncnc2c1ncn2[C@@H]1O[C@H](COS(=O)(=O)NC(=O)C2CCCCC2)[C@@H](O)[C@H]1O,> 200,17300,> 200
CC(=O)NS(=O)(=O)OC[C@H]1O[C@@H](n2cnc3c(N)ncnc32)[C@H](O)[C@@H]1O,> 200,> 100000,> 200
COC(=O)NS(=O)(=O)OC[C@H]1O[C@@H](n2cnc3c(N)ncnc32)[C@H](O)[C@@H]1O,> 200,2500,> 200
Nc1ncnc2c1ncn2[C@@H]1O[C@H](COS(=O)(=O)NC(=O)Cc2ccccc2)[C@@H](O)[C@H]1O,> 200,> 100000,> 200
[N-]=[N+]=Nc1c(F)c(F)c(C(=O)NS(=O)(=O)OC[C@H]2O[C@@H](n3cnc4c(N)ncnc43)[C@H](O)[C@@H]2O)c(F)c1F,> 200,> 100000,> 200
Nc1ncnc2c1ncn2[C@@H]1O[C@H](CNC(=O)c2coc3ccccc3c2=O)[C@@H](O)[C@H]1O,50,> 100000,12.5
Nc1ncnc2c1ncn2[C@@H]1O[C@H](CNS(=O)(=O)NC(=O)c2ccccc2O)[C@@H](O)[C@H]1O,0.39,–,–
Nc1ncnc2c1ncn2[C@@H]1O[C@H](CNC(=O)NC(=O)c2ccccc2O)[C@@H](O)[C@H]1O,> 200,1250,200
Nc1ccccc1C(=O)NS(=O)(=O)OC[C@H]1O[C@@H](n2cnc3c(N)ncnc32)[C@H](O)[C@@H]1O,> 200,770,> 200
Nc1ncnc2c1ncn2[C@@H]1O[C@H](COS(=O)(=O)NC(=O)c2ccccc2)[C@@H](O)[C@H]1O,50,92,12.5
Nc1ncnc2c1ncn2[C@@H]1O[C@H](COS(=O)(=O)NC(=O)c2ccccc2[N+](=O)[O-])[C@@H](O)[C@H]1O,> 200,7320,> 200
Nc1ncnc2c1ncn2[C@@H]1O[C@H](COS(=O)(=O)NC(=O)[C@@H](N)Cc2ccccc2)[C@@H](O)[C@H]1O [PHESA],> 200,36500,> 200
